The values below come from ChEMBL document CHEMBL2434865, “The influence of positional isomerism on G-quadruplex binding and anti-proliferative activity of tetra-substituted naphthalene diimide compounds” (Bioorg Med Chem, 2013).

One experiment relates to A549. Nature of the experiment: Cytotoxicity against human A549 cells after 96 hrs by SRB assay. The class given is functional, cell-based. Particulars: A549, 96 h. In outline: (§1)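 For A549, MCF7, MIA PaCa2 (DMEM with 2 mM glutamine and 10% FCS) and PANC1 (same DMEM), 1000–4000 cells per well were seeded and left 24 h. Compound was added over a concentration range for 96 h at 37 °C in 5% CO2. Cells were fixed with 10% TCA (30 min, 4 °C) and stained with 0.4% SRB in 1% acetic acid for 15 min. Dye was dissolved in 10 mM Tris and read at A540. IC50 was interpolated as the level giving 50% absorbance loss versus untreated cells.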
(In general: The SRB assay estimates cell density from bound dye.)

For experiment [1], the species on record is Homo sapiens. Nature of the experiment: Binding affinity to human HSP90A 5'-FAM-GGGCCAAAGGGAAGGGGTGGG-TAMRA-3' at 2 uM after 3 hrs by HT-FRET assay. The gist of the method:
(§2)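 Oligonucleotides were diluted from 50 µM stock to 400 nM in 60 mM potassium cacodylate pH 7.4, annealed at 95 °C for 10 min, then cooled to RT over 3 h. Ligand came from a 10 mM aqueous stock, was diluted to twice the final level in buffer and mixed 1:1 with DNA, in triplicate. FAM excitation was 450–495 nm and emission 515–545 nm, read every 0.5 °C from 30–100 °C with a 30 s hold. Tm is the first-derivative maximum of the smoothed, normalized curve; ΔTm is relative to DNA without ligand.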

The species entered for experiment [2] is Homo sapiens. The experiment is described as follows: Binding affinity to human HSP90B 5'-FAM-GGGCGGGCCAAAGGGAAGGGG-TAMRA-3' at 2 uM after 3 hrs by HT-FRET assay. The gist of the method:
as §2

The test system of the next experiment is MCF7. Nature of the experiment: Cytotoxicity against human MCF7 cells after 96 hrs by SRB assay. The class given is functional, cell-based. The following applies: MCF7, 96 h. The gist of the method:
as §1

Experiment [3] is filed under the species Homo sapiens. Nature of the experiment: Binding affinity to human HSP90B 5'-FAM-GGGCGGGCCAAAGGGAAGGGG-TAMRA-3' at 1 uM after 3 hrs by HT-FRET assay. The gist of the method:
as §2

Experiment [4] is filed under the species Homo sapiens. Nature of the experiment: Binding affinity to human T-loop 5'-FAM-TATAGCTATATTTTTTTATAGCTATATAMRA-3' at 1 uM after 3 hrs by HT-FRET assay. The gist of the method:
as §2

The subject of a further experiment is MIA PaCa-2. The experiment is described as follows: Cytotoxicity against human MIAPaCa2 cells after 96 hrs by SRB assay. The class given is functional, cell-based. Particulars: MIA PaCa-2, 96 h. In outline: as §1
For experiment [5], the species on record is Homo sapiens. Nature of the experiment: Binding affinity to human telomeric quadruplex 5'-FAM-GGGTTAGGGTTAGGGTTAGGG-TAMRA-3' at 1 uM after 3 hrs by HT-FRET assay. The gist of the method:
as §2

Experiment [6] is filed under the species Homo sapiens. The experiment is described as follows: Binding affinity to human telomeric quadruplex 5'-FAM-GGGTTAGGGTTAGGGTTAGGG-TAMRA-3' at 2 uM after 3 hrs by HT-FRET assay. The gist of the method: as §2
Experiment [7] in a line: Cytotoxicity against human RCC4 cells after 96 hrs by SRB assay. Type of experiment: functional, cell-based. The following applies: RCC4, 96 h.
The test system of experiment [8] is PANC-1. The experiment is described as follows: Cytotoxicity against human PANC1 cells after 96 hrs by SRB assay. Type of experiment: functional, cell-based. Particulars: PANC-1, 96 h. The gist of the method: as §1
The next experiment has as its system WI-38. The experiment is described as follows: Cytotoxicity against human WI38 cells after 96 hrs by SRB assay. Particulars: WI-38, 96 h. Type of experiment: cell-based. In outline: (§3)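 Monolayer cultures were kept at 37 °C in humidified 5% CO2. Media were RPMI 1640 with 2 mM glutamine, 10% FCS and 1 mM pyruvate for 786-O, and MEM with 2 mM glutamine, 1% amino acids and 10% FCS for WI-38. Cells were exposed to compound over a concentration range for 96 h. Cells were fixed with TCA, stained with SRB, dissolved in 10 mM Tris and read at 540 nm. Values were normalized to untreated controls, and IC50 was interpolated as 50% absorbance reduction.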

The species named for experiment [9] is Homo sapiens. Nature of the experiment: Binding affinity to human HSP90A 5'-FAM-GGGCCAAAGGGAAGGGGTGGG-TAMRA-3' at 1 uM after 3 hrs by HT-FRET assay. The gist of the method:
as §2

Experiment [10] is described as follows: Cytotoxicity against human 786-O cells after 96 hrs by SRB assay. The class given is functional, cell-based. Particulars: 786-0, 96 h. In outline:
as §3

The species named for experiment [11] is Homo sapiens. The experiment is described as follows: Binding affinity to human T-loop 5'-FAM-TATAGCTATATTTTTTTATAGCTATATAMRA-3' at 2 uM after 3 hrs by HT-FRET assay. The gist of the method:
as §2

In experiment [12] the test system is PANC-1. The experiment is described as follows: Ratio of IC50 for human MIAPaCa2 cells to IC50 for human PANC1 cells. Type of experiment: functional.

Each structure is given as a SMILES string.

For orientation: IC50 means the concentration that inhibits the measured activity by half. Higher therefore signals lower potency. For orientation: ΔTm means the change in melting temperature against a reference sample. For the molecule `CN1CCN(CCCN2C(=O)c3cc(NCC4CCOCC4)c4c5c(cc(NCC6CCOCC6)c(c35)C2=O)C(=O)N(CCCN2CCN(C)CC2)C4=O)CC1`, the IC50 with A549 worked out at 460 nM; with MCF7, 510 nM; with MIA PaCa-2, 137 nM; in experiment [7] it was 2200 nM; in the experiment with PANC-1 [8] it was 1100 nM; in the experiment on WI-38, 2800 nM. In experiment [10], this molecule registered an IC50 of 290 nM. For the same molecule, the ΔTm in the experiment listed under Homo sapiens [1] is 27 °C; in the experiment listed under Homo sapiens [2] it was 23 °C; in the experiment listed under Homo sapiens [3] it was 3 °C; in the experiment listed under Homo sapiens [4] it was 0 °C; in the experiment listed under Homo sapiens [5], under 2 °C; in the experiment filed under Homo sapiens [6], 22 °C. The ΔTm was found to be 2 °C in the experiment filed under Homo sapiens [9] and 0 °C in the experiment filed under Homo sapiens [11].

Consider `CN1CCN(CCN2C(=O)c3cc(NCCCN4CCOCC4)c4c5c(cc(NCCCN6CCOCC6)c(c35)C2=O)C(=O)N(CCN2CCN(C)CC2)C4=O)CC1`, for which the IC50 with A549 was determined as 20 nM; in the experiment on MCF7, 21 nM; in the experiment on MIA PaCa-2, 5 nM; in experiment [7], 300 nM; with PANC-1 [8] it was 5 nM; with WI-38 it was 180 nM. In experiment [10], this molecule had an IC50 of 160 nM. The ΔTm in the experiment filed under Homo sapiens [1] was 36 °C; in the experiment filed under Homo sapiens [2] it was 32 °C; in the experiment filed under Homo sapiens [3], 28 °C; in the experiment listed under Homo sapiens [4] it was 2 °C; in the experiment listed under Homo sapiens [5], 26 °C; in the experiment filed under Homo sapiens [6], 31 °C. The results for the ΔTm in the experiment filed under Homo sapiens [9] and in the experiment filed under Homo sapiens [11] were 33 °C and 8 °C, respectively.

Turning to `CN1CCN(CCCNc2cc3c4c(c(NCCCN5CCN(C)CC5)cc5c4c2C(=O)N(CCCN2CCOCC2)C5=O)C(=O)N(CCCN2CCOCC2)C3=O)CC1`, in the experiment with PANC-1 [12], the “Ratio IC50” value is recorded as 5. The IC50 with PANC-1 [8] was found to be 3 nM.

For `CN1CCN(CCCN2C(=O)c3cc(NCCCN4CCOCC4)c4c5c(cc(NCCCN6CCOCC6)c(c35)C2=O)C(=O)N(CCCN2CCN(C)CC2)C4=O)CC1`, the IC50 in the experiment on A549 was 7 nM; in the experiment on MCF7, 14 nM; with MIA PaCa-2, 50 nM; in experiment [7], 610 nM; in the experiment on PANC-1 [8], 2 nM; in the experiment with WI-38, 300 nM. This molecule yielded an IC50 in experiment [10] of 440 nM. Further, the ΔTm was determined as 36 °C in the experiment listed under Homo sapiens [1]; 34 °C in the experiment listed under Homo sapiens [2]; 30 °C in the experiment filed under Homo sapiens [3]; 5 °C in the experiment filed under Homo sapiens [4]; 29 °C in the experiment listed under Homo sapiens [5]; 34 °C in the experiment listed under Homo sapiens [6]. The figures for the ΔTm in the experiment filed under Homo sapiens [9] and in the experiment listed under Homo sapiens [11] were 34 °C and 9 °C, respectively.

As to `COCCCNc1cc2c3c(c(NCCCOC)cc4c3c1C(=O)N(CCCN1CCN(C)CC1)C4=O)C(=O)N(CCCN1CCN(C)CC1)C2=O`, the IC50 in the experiment on A549 was 5750 nM; in the experiment with MCF7 it was 17500 nM; with MIA PaCa-2, 7050 nM; in experiment [7] it was 7600 nM; in the experiment on PANC-1 [8], 2500 nM; in the experiment with WI-38, over 25000 nM. In [10], this molecule had an IC50 of 16100 nM. In addition, the thermal shift (ΔTm) is 24 °C in the experiment filed under Homo sapiens [1]; 26 °C in the experiment filed under Homo sapiens [2]; 22 °C in the experiment filed under Homo sapiens [3]; 0 °C in the experiment listed under Homo sapiens [4]; under 2 °C in the experiment listed under Homo sapiens [5]; 16 °C in the experiment filed under Homo sapiens [6]. Further, the ΔTm in the experiment listed under Homo sapiens [9] amounted to 22 °C; in the experiment listed under Homo sapiens [11], 0 °C.

Turning to `CN1CCN(CCCN2C(=O)c3cc(NC[C@@H]4CCCO4)c4c5c(cc(NC[C@H]6CCCO6)c(c35)C2=O)C(=O)N(CCCN2CCN(C)CC2)C4=O)CC1`, the IC50 with A549 was found to be 160 nM; in the experiment on MCF7, 560 nM; in the experiment with MIA PaCa-2, 95 nM; in experiment [7], 3000 nM; in the experiment with PANC-1 [8] it was 1500 nM; in the experiment with WI-38 it was 2300 nM. The same molecule displayed an IC50 in [10] of 390 nM. In addition, the ΔTm is 23 °C in the experiment filed under Homo sapiens [1]; 17 °C in the experiment listed under Homo sapiens [2]; 13 °C in the experiment listed under Homo sapiens [3]; 0 °C in the experiment filed under Homo sapiens [4]; under 2 °C in the experiment filed under Homo sapiens [5]; 15 °C in the experiment listed under Homo sapiens [6]. Further, the figures for the ΔTm in the experiment filed under Homo sapiens [9] and in the experiment filed under Homo sapiens [11] were 21 °C and 0 °C, respectively.
